Values after ≈ are worked out from the molar mass of the structure shown. Active and inactive are the calls of the source. No cut-off for these calls is given here.
Legend:
[1] = system: Mycobacterium tuberculosis; assay: Antimycobacterial activity against Mycobacterium tuberculosis H37Ra by microplate alamar blue assay; assay type: functional
How it was run: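 Microplate Alamar Blue assay against Mycobacterium tuberculosis H37Ra, with isoniazid and kanamycin sulfate as reference drugs.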

[2] = system: NCI-H187; assay: Cytotoxicity against human NCI-H187 cells at 10 ug/mL; assay type: functional, cell-based
[3] = system: Cancer cell lines; assay: Cytotoxicity against human breast cancer cells at 10 ug/mL; assay type: functional, cell-based
[4] = Cytotoxicity against human breast cancer cells; assay type: functional, cell-based; conditions: Cancer cell lines
[5] = system: NCI-H187; assay: Cytotoxicity against human NCI-H187 cells; assay type: functional, cell-based
[6] = system: KB; assay: Cytotoxicity against human KB cells; assay type: functional, cell-based

Question: With `NC[C@H]1O[C@H](O[C@H]2[C@H](O)[C@@H](O[C@H]3O[C@H](CO)[C@@H](O)[C@H](N)[C@H]3O)[C@H](N)C[C@@H]2N)[C@H](O)[C@@H](O)[C@@H]1O.O=S(=O)(O)O` [KANAMYCIN SULFATE] as the molecule, how does the MIC [1] read?
Answer: 1.25 µg/mL

Question: Which Activity [2] does the source give for `COc1cc(O)c2c(=O)cc(-c3ccc(OC)c(-c4c(O)cc(O)c5c(=O)cc(-c6ccc(O)cc6)oc45)c3)oc2c1` here?
Answer: inactive

Question: And the Activity [3]?
Answer: inactive

Question: Which Activity [2] does the source give for `C=C[C@]1(C)C=C2CC[C@@H]3C(C)(C)[C@H](O)C(=O)C[C@@]3(C)[C@@H]2C[C@@H]1O` here?
Answer: inactive

Question: What about the Activity [3] of the same molecule?
Answer: inactive

Question: Which Activity [2] does the source give for `C=C(C)[C@@H]1CC[C@]2(C)CC[C@]3(C)[C@H](CC[C@@H]4[C@@]5(C)CC[C@H](O)C(C)(C)[C@@H]5CC[C@]43C)[C@@H]12` here?
Answer: inactive

Question: And the Activity [3]?
Answer: inactive

Question: Which results are given for `O=c1cc(-c2ccc(O)c(-c3c(O)cc(O)c4c(=O)cc(-c5ccc(O)cc5)oc34)c2)oc2cc(O)cc(O)c12`?
Answer: Activity [2]: inactive; Activity [3]: inactive

Question: For `C=C[C@@]1(C)C(=O)C=C2C(=CC[C@@H]3C(C)(C)[C@H](O)C(=O)C[C@@]23C)[C@H]1O`, which Activity [2] is on record?
Answer: inactive

Question: What about the Activity [3] of the same molecule?
Answer: inactive

Question: Which results are given for `CC1(C)[C@H](O)[C@@H](O)C[C@]2(C)[C@@H]1CC[C@]13C=C[C@](C)(C1)C(=O)C[C@H]32`?
Answer: Activity [2]: inactive; Activity [3]: inactive

Question: Which Activity [2] does the source give for `C=Cc1c(C)c(O)cc2c1CCC(C(C)(C)C(=O)O)[C@@]2(C)CC(=O)O` (stereo partly specified) here?
Answer: inactive

Question: What about the Activity [3] of the same molecule?
Answer: inactive

Question: For `CC1(C)CC[C@]2(C(=O)O)CC=C3[C@]4(C)CC[C@H]5C(C)(C)[C@@H](O)CC[C@]5(C)[C@H]4CC[C@@]3(C)[C@@H]2C1`, which Activity [2] is on record?
Answer: inactive

Question: What about the Activity [3] of the same molecule?
Answer: inactive

Question: What does the source list for `C=C(C)[C@@H]1CC[C@]2(C)CC[C@]3(C)[C@H](CC[C@@H]4[C@@]5(C)CC[C@H](OC(C)=O)C(C)(C)[C@@H]5CC[C@]43C)[C@@H]12`?
Answer: Activity [2]: inactive; Activity [3]: inactive

Question: Which results are given for `CC(=O)O[C@H]1CC[C@]2(C)[C@H]3CC[C@]4(C)C(=CC[C@@]5(C(=O)O)CCC(C)(C)C[C@H]54)[C@]3(C)CC[C@H]2C1(C)C`?
Answer: Activity [2]: inactive; Activity [3]: inactive

Question: Which Activity [2] does the source give for `COC(=O)C(C)(C)C1CC[C@@]2(C)C3=CC[C@@]4(C(=O)O)CCC(C)(C)CC4[C@]3(C)CCC2[C@@]1(C)CC(=O)O` (stereo partly specified) here?
Answer: inactive

Question: And the Activity [3]?
Answer: inactive

Question: With `NNC(=O)c1ccncc1` [ISONIAZID] as the molecule, how does the MIC [1] read?
Answer: 0.05 µg/mL (≈ 0.365 µM)

Question: With `COc1ccc(-c2cc(=O)c3c(O)cc(O)c(-c4cc(-c5cc(=O)c6c(O)cc(OC)cc6o5)ccc4O)c3o2)cc1` as the molecule, how does the Activity [2] read?
Answer: inactive

Question: And the Activity [3]?
Answer: inactive

Question: Which Activity [2] does the source give for `C=C(C)[C@H]1CC[C@]2(C)[C@H]3CC[C@@H]4[C@@]5(C)CC[C@H](O)C(C)(C)[C@@H]5CC[C@@]4(C)[C@]3(C)CC[C@@H]12` here?
Answer: inactive

Question: And the Activity [3]?
Answer: inactive

Question: With `COc1cc(O)c2c(=O)cc(-c3ccc(O)c(-c4c(O)cc(O)c5c(=O)cc(-c6ccc(O)cc6)oc45)c3)oc2c1` as the molecule, how does the Activity [2] read?
Answer: inactive

Question: What about the Activity [3] of the same molecule?
Answer: inactive

Question: Which results are given for `COC(=O)C[C@@]1(C)C(C(C)(C)C(=O)OC)CC[C@@]2(C)C3=CC[C@@]4(C(=O)O)CCC(C)(C)CC4[C@]3(C)CCC12` (stereo partly specified)?
Answer: MIC [1]: 3.13 µg/mL (≈ 5.9 µM); IC50 [4]: 7.08 µg/mL (≈ 13.3 µM); IC50 [5]: 4.65 µg/mL (≈ 8.76 µM)

Question: What does the source list for `Cc1c2ccncc2c(C)c2c1[nH]c1ccccc12` [ELLIPTECINE]?
Answer: IC50 [6]: 0.41 µg/mL (≈ 1.66 µM); IC50 [4]: 0.13 µg/mL (≈ 0.528 µM); IC50 [5]: 0.52 µg/mL (≈ 2.11 µM)

— ChEMBL document CHEMBL1144725, “Seco-terpenoids and other constituents from Elateriospermum tapos” (J Nat Prod, 2008)
